Measured values reported in publication PMC9418647 (European Journal of Drug Metabolism and Pharmacokinetics, 2022).

How the values were obtained:
[1] = cited from earlier work
[2] = cited from earlier work; remark: listed apart in the source
[3] = finerenone 20 mg; cited from earlier work
OATP1B1 = target: T1, OATP1B1 (Homo sapiens, UniProt Q9Y6L6); experiment: Uptake assay for OATP1B1 inhibition in HEK-OATP1B1 cells; assay type: in vitro ADME
T1 sequence (Q9Y6L6 1-691): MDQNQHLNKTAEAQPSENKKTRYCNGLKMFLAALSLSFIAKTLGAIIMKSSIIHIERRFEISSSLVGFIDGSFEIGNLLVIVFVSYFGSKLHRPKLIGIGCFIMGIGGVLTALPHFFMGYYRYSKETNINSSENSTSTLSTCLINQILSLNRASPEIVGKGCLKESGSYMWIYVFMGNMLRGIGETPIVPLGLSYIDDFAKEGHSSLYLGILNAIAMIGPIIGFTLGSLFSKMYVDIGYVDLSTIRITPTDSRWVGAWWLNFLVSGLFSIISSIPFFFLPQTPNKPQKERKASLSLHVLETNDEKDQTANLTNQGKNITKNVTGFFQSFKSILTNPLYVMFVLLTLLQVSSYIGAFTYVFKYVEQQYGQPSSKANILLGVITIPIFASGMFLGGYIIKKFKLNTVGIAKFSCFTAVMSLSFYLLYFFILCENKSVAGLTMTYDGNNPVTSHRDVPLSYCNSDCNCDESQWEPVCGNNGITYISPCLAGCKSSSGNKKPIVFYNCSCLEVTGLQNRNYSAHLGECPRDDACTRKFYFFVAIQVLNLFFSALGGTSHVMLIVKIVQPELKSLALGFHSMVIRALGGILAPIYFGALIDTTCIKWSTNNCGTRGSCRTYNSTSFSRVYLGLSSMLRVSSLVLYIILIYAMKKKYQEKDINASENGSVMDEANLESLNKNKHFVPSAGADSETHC
Summary of the method: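 OATP1B1 uptake measured across a test-compound concentration range. IC50 reported as greater than the top concentration if inhibition stayed below 50%, and that concentration was then used in the calculation. AUC ratio estimated by the basic static model, assuming substrate clearance runs solely via the transporter.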

OATP1B3 = target: T2, OATP1B3 (Homo sapiens, UniProt Q9NPD5); experiment: Uptake assay for OATP1B3 inhibition in HEK-OATP1B3 cells; assay type: in vitro ADME
T2 sequence (Q9NPD5 1-702): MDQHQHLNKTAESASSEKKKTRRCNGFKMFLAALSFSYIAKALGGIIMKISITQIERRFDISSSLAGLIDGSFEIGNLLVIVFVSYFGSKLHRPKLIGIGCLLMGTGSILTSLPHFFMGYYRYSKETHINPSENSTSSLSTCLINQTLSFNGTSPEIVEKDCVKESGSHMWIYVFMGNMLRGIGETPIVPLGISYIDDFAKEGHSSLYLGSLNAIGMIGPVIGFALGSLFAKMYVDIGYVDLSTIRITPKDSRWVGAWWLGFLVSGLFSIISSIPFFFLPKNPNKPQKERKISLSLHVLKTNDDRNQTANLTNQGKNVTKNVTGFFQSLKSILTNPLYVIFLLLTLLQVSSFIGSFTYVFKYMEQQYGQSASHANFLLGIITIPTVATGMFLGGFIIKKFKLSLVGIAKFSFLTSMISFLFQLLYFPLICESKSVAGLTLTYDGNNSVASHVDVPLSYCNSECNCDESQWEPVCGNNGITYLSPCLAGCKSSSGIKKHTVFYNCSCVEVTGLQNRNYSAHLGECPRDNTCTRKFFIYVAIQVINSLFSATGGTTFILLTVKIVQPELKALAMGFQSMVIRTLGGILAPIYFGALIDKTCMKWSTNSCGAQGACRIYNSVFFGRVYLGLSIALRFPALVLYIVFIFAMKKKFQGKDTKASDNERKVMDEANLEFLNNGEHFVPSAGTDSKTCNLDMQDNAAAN
Summary of the method: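 Transporter-mediated transport measured across a test-compound concentration range. Where inhibition stayed below 50% at the top concentration, IC50 was reported as greater than the highest tested concentration.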

[4] = Clinical study: safety and tolerability; assay type: in vivo, human
Summary of the method: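 Healthy men given finerenone 40 mg once daily for 10 days, with rosuvastatin. Supine BP, HR and 12-lead ECG recorded after 15 min rest, pre-dose and up to 24 h post-dose. Haematology and chemistry including serum electrolytes taken pre-dose and at 24 and 48 h, except after separated dosing. Adverse events elicited with non-leading questions through follow-up.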

Cc1ccc(C)c(OCCCC(C)(C)C(=O)O)c1 [gemfibrozil]
increase of rosuvastatin AUC [1]: 1.88 fold
increase of rosuvastatin Cmax [1]: 2.21 fold

CCOc1ncc(C)c2c1[C@H](c1ccc(C#N)cc1OC)C(C(N)=O)=C(C)N2 [Finerenone, finerenone]
absolute bioavailability [2]: 43.5%
administered dose excreted in feces [2]: approximately 20%
administered dose excreted in urine [2]: About 80%
dose excreted unchanged in feces [2]: < 0.2%
dose excreted unchanged in urine [2]: < 1%
share of metabolic clearance by CYP3A4 ([2]; remainder attributable to CYP2C8): about 90%
effect on repaglinide (CYP2C8 and OATP substrate) [3]: no effect
IC50 (OATP1B1): 3.2 µM
predicted AUC ratio (AUCR), inhibition of OATP1B1 (OATP1B1; basic model R = 1 + [I]inlet,max,u (or Cmax,u)/IC50): 1.182
IC50 (OATP1B3): > 10 µM
changes in potassium levels ([4]; finerenone 40 mg): no relevant changes in potassium levels
serious or severe adverse events ([4]; finerenone 40 mg alone or with rosuvastatin): no serious or severe AEs
tolerability ([4]; repeated doses of finerenone 40 mg once daily, healthy male volunteers): well tolerated

CC(C)c1nc(N(C)S(C)(=O)=O)nc(-c2ccc(F)cc2)c1/C=C/[C@@H](O)C[C@@H](O)CC(=O)O [Rosuvastatin, rosuvastatin]
Tmax (expected) [1]: approximately 5 h

CO[C@H]1/C=C/O[C@@]2(C)Oc3c(C)c(O)c4c(O)c(c(/C=N/N5CCN(C)CC5)c(O)c4c3C2=O)NC(=O)/C(C)=C\C=C\[C@H](C)[C@H](O)[C@@H](C)[C@@H](O)[C@@H](C)[C@H](OC(C)=O)[C@@H]1C [rifampicin]
CP-I AUC ratio [1]: 4.0
CP-III AUC ratio [1]: 3.3
rosuvastatin AUC ratio [1]: 5.0

CC1=NN(c2ccc(C)c(C)c2)C(=O)/C1=N\Nc1cccc(-c2cccc(C(=O)O)c2)c1O [eltrombopag]
rosuvastatin AUC ratio [1]: 1.55
rosuvastatin Cmax ratio [1]: 2.03
